# Data from ChEMBL document CHEMBL2040753, “Development of potent and selective inhibitors of aldo-keto reductase 1C3 (type 5 17β-hydroxysteroid dehydrogenase) based on N-phenyl-aminobenzoates and their structure-activity relationships” (J Med Chem, 2012).
# pIC50: −log10 of the molar value.
# How the values were obtained:
# [1] = molecular target: T1, Aldo-keto reductase family 1 member C2 (Homo sapiens, UniProt P52895); assay: Inhibition of recombinant AKR1C2 assessed as NADP+ dependent oxidation of S-tetralol by fluorescence assay
# T1 sequence (P52895 whole entry): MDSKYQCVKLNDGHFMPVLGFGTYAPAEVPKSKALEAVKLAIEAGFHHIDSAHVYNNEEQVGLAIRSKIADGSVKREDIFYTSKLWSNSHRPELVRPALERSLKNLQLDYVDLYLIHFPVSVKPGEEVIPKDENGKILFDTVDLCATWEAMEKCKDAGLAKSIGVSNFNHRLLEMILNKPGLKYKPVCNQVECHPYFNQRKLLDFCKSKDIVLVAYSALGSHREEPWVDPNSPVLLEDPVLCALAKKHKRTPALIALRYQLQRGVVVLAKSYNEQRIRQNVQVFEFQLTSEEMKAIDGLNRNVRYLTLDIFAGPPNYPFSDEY
# Method in brief: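 Homogeneous recombinant enzyme; continuous oxidation of S-tetralol (at each isoform's KM) with 200 μM NADP+ in 100 mM phosphate pH 7.0, 4% DMSO, 37 °C. Initial velocities compared with solvent control; quadruplicate points over a range of inhibitor concentrations; IC50 from curve fit.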
# [2] = molecular target: T2, Aldo-keto reductase family 1 member C3 (Homo sapiens, UniProt P42330); assay: Inhibition of recombinant AKR1C3 assessed as NADP+ dependent oxidation of S-tetralol by fluorescence assay
# T2 sequence (P42330 whole entry): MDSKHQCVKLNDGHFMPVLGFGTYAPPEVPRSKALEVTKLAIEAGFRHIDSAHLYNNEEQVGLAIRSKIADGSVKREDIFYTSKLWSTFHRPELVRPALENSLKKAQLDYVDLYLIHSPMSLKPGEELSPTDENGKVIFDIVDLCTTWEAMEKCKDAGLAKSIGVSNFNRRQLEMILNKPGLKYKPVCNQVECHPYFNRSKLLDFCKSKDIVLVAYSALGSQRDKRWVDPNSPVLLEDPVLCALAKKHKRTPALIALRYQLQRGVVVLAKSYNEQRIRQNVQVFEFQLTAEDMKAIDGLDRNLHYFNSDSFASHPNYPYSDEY
pIC50 [1],pIC50 [2],Compound
5.17,5.65,COc1cc(Nc2cc(OC)ccc2C(=O)O)cc(OC)c1
5.83,5.78,COc1ccc(C(=O)O)c(Nc2ccccc2)c1
5.65,6.22,CC(=O)c1ccc(Nc2ccc(Cl)cc2)c(C(=O)O)c1
6.04,6.21,COc1ccc(Nc2ccc(C(C)=O)cc2C(=O)O)cc1
4.64,5.66,COc1ccc(Nc2ccc(C(=O)O)cc2)cc1
6.54,6.66,COc1ccc(C(=O)O)c(Nc2ccc(Cl)cc2)c1
4.70,5.98,O=C(O)c1ccc(Nc2ccc(Cl)cc2)cc1
6.04,7.52,COc1ccc(Nc2ccccc2C(=O)O)c([N+](=O)[O-])c1
< 4.52,5.93,O=C(O)c1ccc(Nc2ccc(Br)cc2)cc1
6.42,6.62,Cc1cccc(Nc2ccccc2C(=O)O)c1
4.95,5.88,O=C(O)c1ccc(Nc2ccc([N+](=O)[O-])cc2)cc1
5.15,6.55,CC(=O)c1ccc(Nc2ccc(C(C)(C)C)cc2)c(C(=O)O)c1
5.49,5.56,O=C(O)c1ccc(Nc2ccccc2C(=O)O)cc1
6.04,6.60,COc1ccc(Nc2cc(OC)ccc2C(=O)O)cc1
5.97,7.40,CC(C)(C)c1ccc(Nc2ccccc2C(=O)O)cc1
6.55,6.80,COc1ccc(C(=O)O)c(Nc2cccc(Cl)c2)c1
5.95,6.24,COc1cccc(Nc2ccccc2C(=O)O)c1
5.08,5.78,CC(=O)c1ccc(Nc2ccc(C)cc2)c(C(=O)O)c1
5.95,6.10,COc1ccc(C(=O)O)c(Nc2ccc(C)cc2)c1
5.68,5.87,CC(=O)c1ccc(Nc2ccccc2C(F)(F)F)c(C(=O)O)c1
5.88,5.93,CC(=O)c1ccc(Nc2ccc([N+](=O)[O-])cc2)c(C(=O)O)c1
4.53,5.47,COc1ccccc1Nc1ccc(C(=O)O)cc1
5.62,5.76,COc1ccc(C(=O)O)c(Nc2ccccc2OC)c1
4.23,5.69,COc1ccc(Nc2ccc(C(=O)O)cc2)c([N+](=O)[O-])c1
6.29,7.40,O=C(O)c1ccccc1Nc1cccc([N+](=O)[O-])c1
6.01,6.16,COc1ccc(C(=O)O)c(Nc2ccc(C(=O)O)cc2)c1

Compound,pIC50 [1],pIC50 [2]
COc1ccc(Nc2ccccc2C(=O)O)cc1,6.15,7.05
CC(=O)c1ccc(Nc2ccccc2C(C)=O)c(C(=O)O)c1,4.90,5.35
Cc1ccc(Nc2ccccc2C(=O)O)cc1,5.84,6.44
CC(=O)c1ccc(Nc2cccc(C)c2)c(C(=O)O)c1,5.55,5.71
CC(=O)c1cccc(Nc2ccc(C(C)=O)cc2C(=O)O)c1,5.73,6.19
O=C(O)c1ccccc1Nc1ccc(Cl)cc1,6.39,7.15
CC(=O)c1cccc(Nc2cccc(C(=O)O)c2)c1,4.44,6.25
COc1ccc(C(=O)O)c(Nc2cc(C)cc(C)c2)c1,5.49,5.76
COc1ccc(C(=O)O)c(Nc2ccc(C(C)=O)cc2)c1,6.57,6.30
O=C(O)c1cccc(Nc2cc(C(F)(F)F)cc(C(F)(F)F)c2)c1,4.72,6.60
COc1ccccc1Nc1ccc(C(C)=O)cc1C(=O)O,5.05,5.51
O=C(O)c1ccccc1Nc1ccc([N+](=O)[O-])cc1,6.55,6.80
COc1ccccc1Nc1ccccc1C(=O)O,5.89,5.65
CC(C)(C)c1ccc(Nc2ccc(C(=O)O)cc2)cc1,4.99,6.03
